Measurements taken from ChEMBL document CHEMBL1914285, “Identification of new antimalarial leads by use of virtual screening against cytochrome bc₁” (Bioorg Med Chem, 2011).

Test system: Plasmodium falciparum
Assay: Antiplasmodial activity against chloroquine-resistant Plasmodium falciparum W2 infected in human erythrocytes after 48 hrs by FACS analysis
Assay type: functional, organism-based
Conditions: W2, 48 h
Summary of the method: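 Ring-stage W2-infected human RBCs at ~1% parasitemia, sorbitol (5%) synchronized; 48 h at 37 °C with compounds in RPMI-1640, 25 mM HEPES pH 7.4, 10% heat-inactivated human serum (or 0.5% Albumax/2% human serum), 100 hypoxanthine, 3% O2/5% CO2/91% N2. Cells fixed in 2% HCHO, stained with 1 nM YOYO-1 (NH4Cl/Triton X-100), flow cytometry at ex 488/em 520 nm; IC50 by curve fitting.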

Row | SMILES | IC50 [µM]
1 | CSCCC(N)c1nc(C(=O)CC(Cc2c[nH]c3ccccc23)C(N)=O)cs1 (stereo not drawn) | > 50
2 | Cn1c(SCc2nc(-c3cccs3)no2)nnc1-c1c[nH]c2ccccc12 | 29.5
3 | O=C(NCc1ccoc1)C1CCC(Cn2c(=S)[nH]c3ccccc3c2=O)CC1 (stereo not drawn) | > 50
4 | Cn1c(SCc2nc(-c3ccc(Cl)cc3)no2)nnc1-c1c[nH]c2ccccc12 | > 50
5 | CCSc1nnc(NC(=O)CS(=O)(=O)c2c[nH]c3ccccc23)s1 | > 50
6 | COc1ccc(SCCc2ccc(C)nc2)cc1 | > 50
7 | O=C(Cc1ccc2c(c1)CCC2)NCCc1ccco1 | > 50
8 | Cc1ccc2[nH]c3nc(SCC(=O)Nc4sc5c(c4C#N)CCCC5)nnc3c2c1 | > 50
9 | COc1ccc(-c2noc(CSc3nnc(-c4c[nH]c5ccccc45)n3C)n2)cc1OC | 12.1
10 | Cc1nc2ccccc2nc1CSCc1ccco1 | > 50
11 | Cc1ccc(C)n1CCSc1nc(N)cc(N)n1 | > 50
12 | c1ccn2cc(CSc3nnc(C4CC4)o3)nc2c1 | > 50
13 | COc1ccc(NC(=O)CCCn2c(=S)[nH]c3ccccc3c2=O)cc1OC | > 50
14 | Cc1ccccc1OCCSc1nnc(-c2c[nH]c3ccccc23)n1C | 6.69
15 | O=C(CSc1nnc(-c2c[nH]c3ccccc23)o1)c1ccc2c(c1)OCCO2 | > 50
16 | Cc1ccc(CNC(=O)CCn2c(=S)[nH]c3cc4c(cc3c2=O)OCO4)o1 | > 50
17 | CCn1c(SCc2nc(-c3cccs3)no2)nnc1-c1c[nH]c2ccccc12 | 28.5
18 | COc1ccc2[nH]c3nc(SCC(=O)Nc4nc(C(C)(C)C)cs4)nnc3c2c1 | 27.1
19 | CCCNc1nnc(SCc2cscn2)s1 | > 50
20 | NC(=O)C(CC(=O)c1csc(C2CCCNC2)n1)Cc1c[nH]c2ccccc12 (stereo not drawn) | > 50
21 | c1cnc(SCCOc2ccc3c(c2)CCC3)nc1 | > 50
22 | Cc1ccc(NC(=O)CSc2nc(O)cc(NS(=O)(=O)c3ccccc3)n2)cc1 | > 50
23 | O=C(NCc1cccnc1)C1CCC(Cn2c(=S)[nH]c3ccccc3c2=O)CC1 (stereo not drawn) | 1.97
